From ChEMBL document CHEMBL3244289, “Synthesis and antibacterial activity of 2'-substituted chelocardin analogues” (1979)
Active and inactive are the calls of the source. No cut-off for these calls is given here.

Legend:
Pseudomonas aeruginosa = test: Antibacterial activity against Pseudomonas aeruginosa by two-fold agar dilution method; type: functional, organism-based
Outline: (§1)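 MIC determined by twofold serial dilution in brain-heart infusion agar. Values are reported in µg/mL.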

Klebsiella pneumoniae = test: Antibacterial activity against Klebsiella pneumoniae 8045 by two-fold agar dilution method; type: functional; outline: as §1
Streptococcus pyogenes = test: Antibacterial activity against Streptococcus pyogenes C-203 by two-fold agar dilution method; type: functional; outline: as §1
Escherichia coli = test: Antibacterial activity against Escherichia coli Juhl by two-fold agar dilution method; type: functional; outline: as §1
Proteus mirabilis [1] = test: Antibacterial activity against Proteus mirabilis by two-fold agar dilution method; type: functional; outline: as §1
Proteus vulgaris = test: Antibacterial activity against Proteus vulgaris by two-fold agar dilution method; type: functional; outline: as §1
Enterococcus = test: Antibacterial activity against Enterococcus 89 by two-fold agar dilution method; type: functional; outline: as §1
Pasteurella multocida = test: Antibacterial activity against Pasteurella multocida 10544 by two-fold agar dilution method; type: functional; outline: as §1
Staphylococcus aureus [2] = test: Antibacterial activity against Staphylococcus aureus 45 by two-fold agar dilution method; type: functional; outline: as §1
Salmonella typhi = test: Antibacterial activity against Salmonella typhi by two-fold agar dilution method; type: functional, Salmonella enterica subsp. enterica serovar Typhi; conditions: Salmonella enterica
Outline: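 MIC in µg/mL by twofold serial agar dilution on brain-heart infusion agar.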

Proteus mirabilis [3] = test: Antibacterial activity against Proteus mirabilis infected in sc dosed mouse assessed as protection against bacterial infection; type: functional
Outline: (§2)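 Mice were challenged intraperitoneally with Proteus mirabilis, and compound was given by the line's route (oral or subcutaneous). The CD50 is the total dose in mg/kg that protects 50% of challenged mice.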

Proteus mirabilis [4] = test: Antibacterial activity against Proteus mirabilis infected in po dosed mouse assessed as protection against bacterial infection; type: functional; outline: as §2
Staphylococcus aureus [5] = test: Antibacterial activity against Staphylococcus aureus Smith by two-fold agar dilution method; type: functional; outline: as §1

SMILES | Activity (Pseudomonas aeruginosa) | MIC (Klebsiella pneumoniae) | MIC (Streptococcus pyogenes) | MIC (Escherichia coli) | MIC (Proteus mirabilis [1]) | MIC (Proteus vulgaris) | MIC (Enterococcus) | MIC (Pasteurella multocida) | MIC (Staphylococcus aureus [2]) | MIC (Salmonella typhi) | CD50 (Proteus mirabilis [3]) | CD50 (Proteus mirabilis [4]) | MIC (Staphylococcus aureus [5])
CC(=O)NS(=O)(=O)c1ccc(/N=C(\C)C2=C(O)[C@H](N)[C@@H]3Cc4c(c(O)c5c(O)c(C)ccc5c4C)C(=O)[C@]3(O)C2=O)cc1.Cl | inactive | 1.56 µg/mL | 3.1 µg/mL | 6.2 µg/mL | 6.2 µg/mL | 3.1 µg/mL | 12.5 µg/mL | 0.78 µg/mL | 6.2 µg/mL | 1.5 µg/mL | 6.25 mg/kg | 100 mg/kg | 3.1 µg/mL
CC(=O)C1=C(O)[C@H](N)[C@@H]2Cc3c(c(O)c4c(O)c(C)ccc4c3C)C(=O)[C@]2(O)C1=O.Cl [CETOCYCLINE HYDROCHLORIDE] | inactive | 3.1 µg/mL | 3.1 µg/mL | 6.2 µg/mL | 1.56 µg/mL | 1.56 µg/mL | 6.2 µg/mL | 0.39 µg/mL | 6.2 µg/mL | 1.5 µg/mL | 12.5 mg/kg | 200 mg/kg | 3.1 µg/mL
CC(=O)N/N=C(\C)C1=C(O)[C@H](N)[C@@H]2Cc3c(c(O)c4c(O)c(C)ccc4c3C)C(=O)[C@]2(O)C1=O.Cl | inactive | 6.2 µg/mL | 6.2 µg/mL | 12.5 µg/mL | 6.2 µg/mL | 6.2 µg/mL | 12.5 µg/mL | 0.78 µg/mL | 12.5 µg/mL | 6.2 µg/mL | 25 mg/kg | 50 mg/kg | 12.5 µg/mL
C/C(=N\c1ccc(Cl)cc1)C1=C(O)[C@H](N)[C@@H]2Cc3c(c(O)c4c(O)c(C)ccc4c3C)C(=O)[C@]2(O)C1=O.Cl | inactive | 3.1 µg/mL | 6.2 µg/mL | 25 µg/mL | 3.1 µg/mL | 1.56 µg/mL | 25 µg/mL | 0.39 µg/mL | 6.2 µg/mL | 3.1 µg/mL | – | – | 6.2 µg/mL
C/C(=N\NC(=O)Cc1ccccc1)C1=C(O)[C@H](N)[C@@H]2Cc3c(c(O)c4c(O)c(C)ccc4c3C)C(=O)[C@]2(O)C1=O.Cl | inactive | 6.2 µg/mL | 12.5 µg/mL | 50 µg/mL | 12.5 µg/mL | 12.5 µg/mL | 50 µg/mL | 6.2 µg/mL | 25 µg/mL | 12.5 µg/mL | – | – | 25 µg/mL
C/C(=N\N1CCOC1=O)C1=C(O)[C@H](N)[C@@H]2Cc3c(c(O)c4c(O)c(C)ccc4c3C)C(=O)[C@]2(O)C1=O.Cl | inactive | 25 µg/mL | 25 µg/mL | 25 µg/mL | 12.5 µg/mL | 6.2 µg/mL | 25 µg/mL | 1.6 µg/mL | 25 µg/mL | 25 µg/mL | – | – | 25 µg/mL
C/C(=N\NC(N)=S)C1=C(O)[C@H](N)[C@@H]2Cc3c(c(O)c4c(O)c(C)ccc4c3C)C(=O)[C@]2(O)C1=O.Cl | inactive | 25 µg/mL | 25 µg/mL | 100 µg/mL | 50 µg/mL | 50 µg/mL | 100 µg/mL | 3.1 µg/mL | 50 µg/mL | 25 µg/mL | – | – | 50 µg/mL
C/C(=N\c1ccc(C)cc1)C1=C(O)[C@H](N)[C@@H]2Cc3c(c(O)c4c(O)c(C)ccc4c3C)C(=O)[C@]2(O)C1=O.Cl | inactive | 6.2 µg/mL | 6.2 µg/mL | 25 µg/mL | 6.2 µg/mL | 6.2 µg/mL | 25 µg/mL | 0.39 µg/mL | 12.5 µg/mL | 3.1 µg/mL | – | – | 12.5 µg/mL
C/C(=N\NC(=O)Nc1ccccc1Cl)C1=C(O)[C@H](N)[C@@H]2Cc3c(c(O)c4c(O)c(C)ccc4c3C)C(=O)[C@]2(O)C1=O.Cl | inactive | 50 µg/mL | 25 µg/mL | 100 µg/mL | 50 µg/mL | 50 µg/mL | 100 µg/mL | 6.2 µg/mL | 100 µg/mL | 50 µg/mL | – | – | 50 µg/mL
C/C(=N\NC(=O)c1ccc(N)cc1)C1=C(O)[C@H](N)[C@@H]2Cc3c(c(O)c4c(O)c(C)ccc4c3C)C(=O)[C@]2(O)C1=O.Cl (stereo in doubt) | inactive | 12.5 µg/mL | 25 µg/mL | 50 µg/mL | 12.5 µg/mL | 12.5 µg/mL | 50 µg/mL | 1.56 µg/mL | 50 µg/mL | 12.5 µg/mL | – | – | 50 µg/mL
C/C(=N\NC(N)=O)C1=C(O)[C@H](N)[C@@H]2Cc3c(c(O)c4c(O)c(C)ccc4c3C)C(=O)[C@]2(O)C1=O.Cl | inactive | 12.5 µg/mL | 25 µg/mL | 25 µg/mL | 25 µg/mL | 12.5 µg/mL | 50 µg/mL | 1.56 µg/mL | 25 µg/mL | 6.2 µg/mL | – | – | 25 µg/mL
CCCC(=O)N/N=C(\C)C1=C(O)[C@H](N)[C@@H]2Cc3c(c(O)c4c(O)c(C)ccc4c3C)C(=O)[C@]2(O)C1=O.Cl | inactive | 12.5 µg/mL | 25 µg/mL | 50 µg/mL | 12.5 µg/mL | 12.5 µg/mL | 50 µg/mL | 1.56 µg/mL | 50 µg/mL | 12.5 µg/mL | – | – | 50 µg/mL
C/C(=N\N(C)C)C1=C(O)[C@H](N)[C@@H]2Cc3c(c(O)c4c(O)c(C)ccc4c3C)C(=O)[C@]2(O)C1=O.Cl | inactive | 6.2 µg/mL | 6.2 µg/mL | 12.5 µg/mL | 6.2 µg/mL | 6.2 µg/mL | 6.2 µg/mL | 0.78 µg/mL | 12.5 µg/mL | 3.1 µg/mL | – | – | 12.5 µg/mL
C/C(=N\NC(=O)c1ccc(O)cc1)C1=C(O)[C@H](N)[C@@H]2Cc3c(c(O)c4c(O)c(C)ccc4c3C)C(=O)[C@]2(O)C1=O.Cl (stereo in doubt) | inactive | 25 µg/mL | 50 µg/mL | 50 µg/mL | 12.5 µg/mL | 12.5 µg/mL | 100 µg/mL | 3.1 µg/mL | 50 µg/mL | 25 µg/mL | – | – | 50 µg/mL
C/C(=N\c1ccc(Br)cc1)C1=C(O)[C@H](N)[C@@H]2Cc3c(c(O)c4c(O)c(C)ccc4c3C)C(=O)[C@]2(O)C1=O.Cl | inactive | 3.1 µg/mL | 12.5 µg/mL | 25 µg/mL | 6.2 µg/mL | 6.2 µg/mL | 25 µg/mL | 0.39 µg/mL | 12.5 µg/mL | 3.1 µg/mL | – | – | 12.5 µg/mL
C/C(=N\c1ccc(O)cc1)C1=C(O)[C@H](N)[C@@H]2Cc3c(c(O)c4c(O)c(C)ccc4c3C)C(=O)[C@]2(O)C1=O.Cl | inactive | 3.1 µg/mL | 12.5 µg/mL | 50 µg/mL | 6.2 µg/mL | 3.1 µg/mL | 25 µg/mL | 0.78 µg/mL | 12.5 µg/mL | 6.2 µg/mL | – | – | 12.5 µg/mL
